Laboratory results from ChEMBL document CHEMBL1126280, “Development of a novel series of styrylquinoline compounds as high-affinity leukotriene D4 receptor antagonists: synthetic and structure-activity studies leading to the discovery of (+-)-3-[[[3-[2-(7-chloro-2-quinolinyl)-(E)-ethenyl]phenyl][[3- (dimethylamino)-3-oxopropyl]thio]methyl]thio]propionic …” (J Med Chem, 1992).

Legend:
[1] = target: T1, Cysteinyl leukotriene receptor 1 (Cavia porcellus, UniProt Q2NNR5); assay: (§1) In vitro inhibition of [3H]LTD4 binding to guinea pig lung membranes; format: tissue-based, Membrane
T1 sequence (Q2NNR5 whole entry): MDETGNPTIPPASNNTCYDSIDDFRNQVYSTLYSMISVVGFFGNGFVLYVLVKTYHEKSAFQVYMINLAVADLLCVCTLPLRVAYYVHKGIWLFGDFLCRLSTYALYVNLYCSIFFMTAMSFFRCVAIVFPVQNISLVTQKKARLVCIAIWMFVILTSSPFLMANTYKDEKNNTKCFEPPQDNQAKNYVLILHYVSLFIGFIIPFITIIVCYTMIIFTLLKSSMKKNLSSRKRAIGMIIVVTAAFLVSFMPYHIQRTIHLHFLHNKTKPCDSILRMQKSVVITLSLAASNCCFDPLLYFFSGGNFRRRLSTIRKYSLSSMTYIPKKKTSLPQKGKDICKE

Rattus norvegicus [2] = assay: Compound was evaluated in vivo for inhibition of dyspnea induced by a 5 min aerosol of ovalbumin in 6 hyperreactive rats for each of three doses; format: functional
Summary of the method: (§2)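 Oral dosing in hyperreactive rats. Dyspnea was provoked by a 5 min ovalbumin aerosol. Six rats were used at each of three doses. The ED50 was derived from the percent inhibition of dyspnea across those doses.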

Rattus norvegicus [3] = assay: Compound was evaluated in vivo for inhibition of dyspnea induced by a 5 min aerosol of ovalbumin in six hyperactive rats for each of three doses; format: functional; summary of the method: as §2
[4] = target: T2, Cysteinyl leukotriene receptor 1 (Cavia porcellus) (UniProt Q2NNR5); assay: In vitro inhibition of [3H]LTD4 binding to guinea pig lung membranes at 1 uM; format: functional, tissue-based; conditions: Membrane
T2 sequence (whole entry): T1 sequence (Q2NNR5 whole entry)

Cavia porcellus = assay: Compound was evaluated in vivo for its effective dose against bronchoconstriction induced by LTD4 (0.2 ug/kg, iv) in anesthetized guinea pigs followed by id administration; format: functional
Summary of the method: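 Anesthetized guinea pigs were dosed once intraduodenally and challenged with LTD4 (0.2 μg/kg iv) 10, 30 and 50 min later. The effective dose is the minimum id dose giving over 50% inhibition of bronchoconstriction within 50 min. The number of experiments is reported with each value.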

[5] = target: T1, Cysteinyl leukotriene receptor 1; assay: as §1; format: functional, tissue-based, Membrane
Rattus norvegicus [6] = assay: Compound was evaluated in vivo for inhibition of dyspnea induced by a 5 min aerosol of ovalbumin in 6 hyperreactive rats at dose of 0.5 mg/Kg; format: functional
Summary of the method: (§3)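 Oral single-dose test in hyperreactive rats, six animals, with dyspnea provoked by a 5 min ovalbumin aerosol. The value is the percent inhibition of dyspnea at the one stated dose.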

Rattus norvegicus [7] = assay: Compound was evaluated in vivo for inhibition of dyspnea induced by a 5 min aerosol of ovalbumin in 6 hyperreactive rats at dose of 1.5 mg/Kg; format: functional; summary of the method: as §3

Structure (SMILES) | IC50 [1] [nM] | Effective dose (Cavia porcellus) [mg/kg] | also measured
C(=C\c1ccc2ccccc2n1)/c1ccccc1 | 6000 |  | 
O=C(O)CCSC(SCCC(=O)N1CCOCC1)c1cccc(/C=C/c2ccc3ccc(Cl)cc3n2)c1 (stereo unspecified) | 2.2 |  | Effective dose (Rattus norvegicus [2]): 0.15 mg/kg; Inhibition (Rattus norvegicus [3]): 43%
CC(Oc1cccc(Sc2ccc3ccc(Cl)cc3n2)c1)C(=O)O (stereo unspecified) |  |  | inhibition [4]: 24%
COC(=O)COc1cccc(/C=C/c2ccc3cc(C)ccc3n2)c1 |  | >10 | IC50 [5]: 930 nM
O=C(O)CCSC(SCCC(=O)O)c1cccc(/C=C/c2ccc3ccc(Cl)cc3n2)c1 |  | 0.5 | ED50 (Rattus norvegicus [2]): 0.1 mg/kg
O=C([O-])CCCOc1cccc(/C=C/c2ccc3c(Cl)cccc3n2)c1.[Na+] |  | >5 | 
C(=C\c1ccc2ccccc2n1)/c1cccnc1 | 6000 |  | 
O=C([O-])CCCOc1cccc(/C=C/c2ccc3ccc(Cl)cc3n2)c1.[Na+] |  | 2.5 | inhibition in vivo at 0.5 mg/kg (Rattus norvegicus [6]): 41%
O=C(O)CCCOc1cccc(/C=C/c2ccc3ccccc3c2)c1 |  |  | inhibition [4]: 11%
CN(C)CCSC(SCCC(=O)O)c1cccc(/C=C/c2ccc3ccc(Cl)cc3n2)c1 (stereo unspecified) | 60 |  | 
COC(=O)COc1cccc(/C=C/c2ccc3ccccc3n2)c1 |  | 10 | ED50 (Rattus norvegicus [2]): 2 mg/kg
NC(=O)CCSC(SCCC(=O)O)c1cccc(/C=C/c2ccc3ccc(Cl)cc3n2)c1 (stereo unspecified) | 0.3 | 0.5 | 
O=C(O)CCSC(SCCC(=O)O)c1cccc(OCc2ccc3ccc(Cl)cc3n2)c1 | 13.6 |  | 
CN(C)C(=O)CCSC(SCCC(=O)O)c1cccc(SCc2ccc3ccc(Cl)cc3n2)c1 (stereo unspecified) | 89 |  | 
O=C([O-])CCCOc1cccc(/C=C/c2ccc3cc(Cl)c(Cl)cc3n2)c1.[Na+] |  | 1 | ED50 (Rattus norvegicus [2]): 0.5 mg/kg
O=C(O)CCSC(SCCC(=O)O)c1cccc(CCc2ccc3ccc(Cl)cc3n2)c1 | 57 |  | 
O=C([O-])CCCOc1cccc(/C=C/c2ccc3cc(Cl)ccc3n2)c1.[Na+] |  | 5 | inhibition in vivo at 1.5 mg/kg (Rattus norvegicus [7]): 40%
O=C(O)CCSC(SCCC(=O)O)c1cccc(CCCc2ccc3ccc(Cl)cc3n2)c1 | 250 |  | 
CN(C)C(=O)CCSC(SCCC(=O)O)c1cccc(/C=C/c2ccc3ccc(Cl)cc3n2)c1 (stereo unspecified) [MK-571] | 0.8 | 0.1 | ED50 (Rattus norvegicus [2]): 0.07 mg/kg
CCCC/C=C/c1ccc2nc(/C=C/c3cccc(OCC(=O)OC)c3)ccc2c1 |  |  | inhibition [4]: 12%
CCOC(=O)CCCOc1cccc(/C=C/c2ccc3ccccc3n2)c1 |  | 5 | ED50 (Rattus norvegicus [2]): 1.5 mg/kg
O=C(O)CCSC(SCCC(=O)O)c1cccc(NC(=O)c2ccc3ccccc3n2)c1 | 440 |  | 
C(=C\c1ccc2ccccc2n1)/c1ccncc1 | 3300 |  | 
O=C(O)CCSC(SCCC(=O)O)c1cccc(C2CC2c2ccc3ccc(Cl)cc3n2)c1 (stereo unspecified) | 32 |  | 
